Laboratory results: ChEMBL document CHEMBL1144551, “Enantioselective synthesis and antiviral activity of purine and pyrimidine cyclopentenyl C-nucleosides” (Bioorg Med Chem, 2007)
Activity calls are given as the source filed them. The calls are words filed in the database; no cut-off is given here.

Assays:
[1] = Cytotoxicity against PBM cells; type: cell-based; conditions: Homo sapiens, PBMC
Cowpox virus = assay: Antiviral activity against Cowpox virus; type: functional, organism-based
West Nile virus = assay: Antiviral activity against West Nile virus; type: functional, organism-based
Human alphaherpesvirus 1 = assay: Antiviral activity against HSV1; type: functional, organism-based
Human alphaherpesvirus 2 = assay: Antiviral activity against herpes simplex virus 2; type: functional, organism-based
Dengue virus = assay: Antiviral activity against dengue virus; type: functional, organism-based
[2] = tested on: Venezuelan equine encephalitis virus; assay: Antiviral activity against Venezulean equine encephalitis virus; type: functional, organism-based
Punta Toro virus = assay: Antiviral activity against Punta Toro virus; type: functional, organism-based
Vero = assay: Cytotoxicity against Vero cells; type: cell-based; conditions: Chlorocebus sabaeus
[3] = tested on: Human immunodeficiency virus 1; assay: Antiviral activity against HIV1 LA1 in human PBM cells; type: functional, organism-based; conditions: Human immunodeficiency virus 1, LA1, PBMC
Method in brief: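 Human peripheral blood mononuclear (PBM) cells were infected with HIV-1 strain LAI, and antiviral activity was expressed as EC50.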

SARS-CoV = assay: Antiviral activity against SARS coronavirus; type: functional, organism-based; conditions: Severe acute respiratory syndrome-related coronavirus
Hepatitis C virus = assay: Antiviral activity against hepatitis C virus; type: functional, organism-based; conditions: Hepacivirus hominis
LLC-MK2 = assay: Cytotoxicity against LLC-MK2 cells; type: cell-based, Macaca mulatta; conditions: rhesus monkey
Yellow fever virus = assay: Antiviral activity against yellow fever virus; type: functional, organism-based
Human alphaherpesvirus 3 = assay: Antiviral activity against varicella zoster virus; type: functional, organism-based
CCRF-CEM = assay: Cytotoxicity against CEM cells; type: cell-based; conditions: Homo sapiens
Vaccinia virus = assay: Antiviral activity against vaccinia virus; type: functional, organism-based; conditions: Orthopoxvirus vaccinia
Tacaribe virus = assay: Antiviral activity against tacaribe virus; type: functional, organism-based; conditions: Mammarenavirus tacaribeense

| Compound | IC50 [1] | EC50 (Cowpox virus) | IC50 (Cowpox virus) | EC50 (West Nile virus) | Activity (Human alphaherpesvirus 1) | Activity (Human alphaherpesvirus 2) | Activity (Dengue virus) | Activity [2] | EC50 (Punta Toro virus) | IC50 (Vero) | EC50 [3] | EC90 [3] | Activity (Hepatitis C virus) | Activity (LLC-MK2) | Activity (Yellow fever virus) | Activity (Human alphaherpesvirus 3) | IC50 (CCRF-CEM) | Activity (Vaccinia virus) | IC50 (West Nile virus) | Activity (Tacaribe virus) | also measured |
| --- | --- | --- | --- | --- | --- | --- | --- | --- | --- | --- | --- | --- | --- | --- | --- | --- | --- | --- | --- | --- | --- |
| Cc1cn([C@H]2C[C@H](N=[N+]=[N-])[C@@H](CO)O2)c(=O)[nH]c1=O [ZIDOVUDINE] | > 100 µM |  |  |  |  |  |  |  |  |  |  |  |  |  |  |  |  |  |  |  |  |
| Nc1ncnc2c1ncn2[C@@H]1C=C(CO)[C@@H](O)[C@H]1O [NEOPLANOCIN A] |  | 8.4 µM | > 300 µM | > 51 µM |  |  |  |  |  |  |  |  |  |  |  |  |  |  |  |  |  |
| Nc1nc(O)c2[nH]cc([C@@H]3C=C(CO)[C@@H](O)[C@H]3O)c2n1 | > 100 µM | > 100 µM | > 100 µM | > 100 µM | inactive | inactive | inactive | inactive | 2.5 µM | > 100 µM | > 100 µM | > 100 µM | inactive | Not Active | inactive | inactive | > 100 µM | inactive | > 100 µM | inactive | IC50 (Punta Toro virus): > 100 µM; EC50 (SARS-CoV): > 100 µM |
| O=c1[nH]cc([C@@H]2C=C(CO)[C@@H](O)[C@H]2O)c(=O)[nH]1 | > 100 µM | > 100 µM | > 100 µM | > 100 µM | inactive | inactive | inactive | inactive | 65 µM | > 100 µM | > 100 µM | > 100 µM | inactive | Not Active | inactive | inactive | > 100 µM | inactive | > 100 µM | inactive | IC50 (Punta Toro virus): > 100 µM; EC50 (SARS-CoV): 49 µM; IC50 (SARS-CoV): > 100 µM |
| Nc1ncnc2c([C@@H]3C=C(CO)[C@@H](O)[C@H]3O)c[nH]c12 | 15.6 µM | > 100 µM | > 100 µM | > 100 µM | inactive | inactive | inactive | inactive |  | > 100 µM | 2 µM | 43.2 µM | inactive | Not Active | inactive | inactive | 10.6 µM | inactive | > 100 µM | inactive |  |
| Nc1nc(=O)c([C@@H]2C=C(CO)[C@@H](O)[C@H]2O)c[nH]1 | > 100 µM | > 100 µM | > 100 µM | 11 µM | inactive | inactive | inactive | inactive | > 100 µM | > 100 µM | > 100 µM | > 100 µM | inactive | Not Active | inactive | inactive | > 100 µM | inactive | > 100 µM | inactive | IC50 (Punta Toro virus): > 100 µM; EC50 (SARS-CoV): > 100 µM |
